Consider five molecules from ChEMBL document CHEMBL1144917, “Synthetic, nondegradable diadenosine polyphosphates and diinosine polyphosphates: their effects on insulin-secreting cells and cultured vascular smooth muscle cells” (J Med Chem, 2003).

In assay [1] the test system is INS1. Briefly: Percent of compound radioactivity ([3H]-Ap4A Degradation), determined in the incubation medium of INS-1 cell membranes. Also on record: concentration or dose not given beside the values. In kind it is functional, cell-based. The gist of the method: (§1)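 Membranes from half-confluent INS-1 cells incubated 10 min at 37 °C in KRH buffer with 5.6 mM glucose, 0.31 μM [3H]Ap4A, with or without 30 μM unlabeled nucleotide. Medium aliquot mixed with unlabeled standards, TLC on silica gel in dioxane/conc. ammonia/water (6:1:4) for 2 h. UV-located spots cut out and scintillation counted. Reported as percent of radioactivity per species; mean ± SE of two experiments.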

In assay [2] the test system is INS1. Briefly: Percent of compound radioactivity ([3H]-Ap4A Degradation), in presence of added Ap(s)pCH2pp(s)A, in the incubation medium of INS-1 cell membranes. The format is functional, cell-based. The gist of the method: as §1
Assay [3] concerns INS1. Description: Percent of compound radioactivity ([3H]-Ap4A Degradation), in presence of added Ap(s)pCHClpp(s)A, in the incubation medium of INS-1 cell membranes. The format is functional, cell-based. The gist of the method:
as §1

The subject of assay [4] is INS1. Description: Percent of compound radioactivity ([3H]-Ap4A Degradation), in presence of added Ap4A, in the incubation medium of INS-1 cell membranes. In kind it is functional, cell-based. Details: concentration or dose not given beside the values. The method, boiled down: as §1
For assay [5], the species on record is Rattus norvegicus. Briefly: Percent of compound radioactivity ([3H]-Ap4A Degradation) in heparinized rat plasma (saline). The format is functional. The gist of the method: (§2)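 Heparinized rat plasma (40 μL) incubated 15 min with 10 nM [3H]Ap4A plus 3 μL saline or 3 μL of a 1 mM analogue solution. Products resolved by TLC on silica gel in dioxane/conc. ammonia/water (6:1:4) alongside unlabeled standards, and spots scintillation counted. Reported as percent of radioactivity per species; mean ± SE of two experiments.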

Assay [6] is filed under the species Rattus norvegicus. Briefly: Percent of compound radioactivity ([3H]-Ap4A Degradation), in presence of added Ap(s)pCH2pp(s)A, in heparinized rat plasma. In kind it is functional. Also on record: concentration or dose not given beside the values. The method, boiled down: as §2
For assay [7], the species on record is Rattus norvegicus. Briefly: Percent of compound radioactivity ([3H]-Ap4A Degradation), in presence of added Ap(s)pCHClpp(s)A, in heparinized rat plasma. Details: concentration or dose not given beside the values. The format is functional. The method, boiled down:
as §2

As to `Nc1ncnc2c1ncn2[C@@H]1O[C@H](COP(=O)(O)OP(=O)(O)O)[C@@H](O)[C@H]1O`, the Radioactivity worked out at 11.3% in the assay on INS1 [1]; 9.3% in the assay on INS1 [2]; 8.8% with INS1 [3]; 7.8% with INS1 [4]; 22.3% in the assay filed under Rattus norvegicus [5]; 27.4% in the assay listed under Rattus norvegicus [6]. The Radioactivity in the assay listed under Rattus norvegicus [7] amounted to 30.6%.
With `Nc1ncnc2c1ncn2[C@@H]1O[C@H](CO)[C@@H](O)[C@H]1O`, the Radioactivity with INS1 [1] was 22.4%; in the assay with INS1 [2], 19.4%; in the assay on INS1 [3] it was 14.3%; with INS1 [4] it was 15.1%; in the assay listed under Rattus norvegicus [5], under 1%; in the assay filed under Rattus norvegicus [6], under 1%. Further, the Radioactivity in the assay listed under Rattus norvegicus [7] is under 1%.
Take `Nc1ncnc2c1ncn2[C@@H]1O[C@H](COP(=O)(O)O)[C@@H](O)[C@H]1O`: the Radioactivity in the assay with INS1 [1] was 5.3%; in the assay with INS1 [4], 0.8%; in the assay filed under Rattus norvegicus [5] it was 2.4%; in the assay filed under Rattus norvegicus [6], 1.98%; in the assay listed under Rattus norvegicus [7], 2.31%.
Consider `Nc1ncnc2c1ncn2[C@@H]1O[C@H](COP(=O)(O)OP(=O)(O)OP(=O)(O)O)[C@@H](O)[C@H]1O`, for which the Radioactivity is 8.4% in the assay on INS1 [1]; 8.2% in the assay with INS1 [2]; 4% in the assay with INS1 [4]; 42.1% in the assay filed under Rattus norvegicus [5]; 37.6% in the assay filed under Rattus norvegicus [6]; 40.5% in the assay filed under Rattus norvegicus [7].
Consider `Nc1ncnc2c1ncn2[C@@H]1O[C@H](COP(=O)(O)OP(=O)(O)OP(=O)(O)OP(=O)(O)OC[C@H]2O[C@@H](n3cnc4c(N)ncnc43)[C@H](O)[C@@H]2O)[C@@H](O)[C@H]1O`, for which the Radioactivity in the assay on INS1 [1] amounted to 52.4%; with INS1 [2] it was 54.9%; in the assay on INS1 [3] it was 61.3%; with INS1 [4], 70%; in the assay filed under Rattus norvegicus [5] it was 21.5%; in the assay filed under Rattus norvegicus [6], 31.6%. In addition, the Radioactivity in the assay listed under Rattus norvegicus [7] turned out to be 26.5%.
